Series [1] in a line: AUC in Sprague-Dawley rat at 100 mg/kg, po. In kind it is ADME, organism-based. Particulars: in vivo. The essentials: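 Male 6-week-old SD rats, 5 per group, dosed orally once daily for 2 weeks as a suspension in 0.5% methylcellulose aqueous solution. Plasma drug levels taken 24 h after dosing on days 1, 5 and 10. Exposure figure is from this 2-week repeat-dose toxicity study.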

The next series addresses T1, Cytochrome P450 2A6 (Homo sapiens, UniProt P11509).
T1 sequence (P11509 whole entry): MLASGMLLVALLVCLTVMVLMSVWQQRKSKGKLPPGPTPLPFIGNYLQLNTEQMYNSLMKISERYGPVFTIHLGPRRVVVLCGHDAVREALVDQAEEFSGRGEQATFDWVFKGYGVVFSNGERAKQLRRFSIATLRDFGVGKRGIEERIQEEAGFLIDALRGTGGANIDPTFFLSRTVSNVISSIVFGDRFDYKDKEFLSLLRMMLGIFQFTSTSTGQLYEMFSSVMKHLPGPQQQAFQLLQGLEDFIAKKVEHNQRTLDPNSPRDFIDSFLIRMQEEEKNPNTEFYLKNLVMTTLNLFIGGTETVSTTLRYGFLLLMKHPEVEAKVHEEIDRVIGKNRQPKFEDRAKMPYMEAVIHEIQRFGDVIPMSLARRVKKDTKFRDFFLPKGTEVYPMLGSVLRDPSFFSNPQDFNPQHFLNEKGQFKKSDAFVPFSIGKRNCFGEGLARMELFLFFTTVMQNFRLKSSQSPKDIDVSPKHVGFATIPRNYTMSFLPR
Description: Inhibition of CYP2A6 (unknown origin). It counts as ADME.

In the next series the target is Cytochrome P450 2D6 (Homo sapiens, UniProt P10635). As to the kind of experiment: Inhibition of CYP2D6 (unknown origin). It counts as ADME.
Cytochrome P450 2D6, sequence (P10635 whole entry): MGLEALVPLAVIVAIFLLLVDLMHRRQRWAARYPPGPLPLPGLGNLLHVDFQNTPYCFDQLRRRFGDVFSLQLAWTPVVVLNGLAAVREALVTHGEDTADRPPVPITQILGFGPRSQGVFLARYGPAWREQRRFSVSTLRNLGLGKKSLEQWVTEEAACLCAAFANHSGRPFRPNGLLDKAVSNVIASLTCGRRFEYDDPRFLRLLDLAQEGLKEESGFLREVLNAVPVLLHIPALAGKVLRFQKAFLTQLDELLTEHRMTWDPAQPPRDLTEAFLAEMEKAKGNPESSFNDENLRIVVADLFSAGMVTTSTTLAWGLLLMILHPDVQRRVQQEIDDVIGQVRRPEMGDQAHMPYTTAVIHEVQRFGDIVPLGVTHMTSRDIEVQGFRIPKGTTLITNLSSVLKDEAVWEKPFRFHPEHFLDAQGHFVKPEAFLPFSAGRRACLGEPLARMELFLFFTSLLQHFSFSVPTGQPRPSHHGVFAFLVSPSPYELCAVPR
The test system of series [2] is Rattus norvegicus. As to the kind of experiment: Anti-hepatic steatosis activity in high sucrose very low fat diet fed Sprague-Dawley rat assessed as reduction in triglyceride level in liver administered orally once daily for 8 days and measured on day 8 post last dose. In kind it is functional, organism-based. The procedure, abridged: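 SD rats kept on a high sucrose very low fat diet, dosed orally at 1 or 10 mg/kg once daily for 8 days. On day 8, liver slices were homogenized in methanol and extracted with methanol/chloroform. The supernatant was dried under N2 and redissolved in 2-propanol. Triglyceride was read on an automatic analyzer and expressed as mg/g tissue.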

Series [3] is described as follows: Solubility of the compound in PBS at pH 7.2. In kind it is physicochemical.
Series [4] in a line: Tmax in Sprague-Dawley rat at 10 mg/kg, po. In kind it is ADME, organism-based. The conditions noted are these: in vivo. The essentials: (§1)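 Two male Sprague-Dawley rats per route, 10 mg/kg po and 1 mg/kg iv. Cmax, tmax, terminal-phase half-life and AUC0-inf were taken from plasma concentration–time curves. Bioavailability was derived from the po and iv data.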
For another series, the target named is hERG (KCNH2) (Homo sapiens, UniProt Q12809). Description: Inhibition of human ERG at 10 uM relative to control.
hERG (KCNH2), sequence (Q12809 whole entry): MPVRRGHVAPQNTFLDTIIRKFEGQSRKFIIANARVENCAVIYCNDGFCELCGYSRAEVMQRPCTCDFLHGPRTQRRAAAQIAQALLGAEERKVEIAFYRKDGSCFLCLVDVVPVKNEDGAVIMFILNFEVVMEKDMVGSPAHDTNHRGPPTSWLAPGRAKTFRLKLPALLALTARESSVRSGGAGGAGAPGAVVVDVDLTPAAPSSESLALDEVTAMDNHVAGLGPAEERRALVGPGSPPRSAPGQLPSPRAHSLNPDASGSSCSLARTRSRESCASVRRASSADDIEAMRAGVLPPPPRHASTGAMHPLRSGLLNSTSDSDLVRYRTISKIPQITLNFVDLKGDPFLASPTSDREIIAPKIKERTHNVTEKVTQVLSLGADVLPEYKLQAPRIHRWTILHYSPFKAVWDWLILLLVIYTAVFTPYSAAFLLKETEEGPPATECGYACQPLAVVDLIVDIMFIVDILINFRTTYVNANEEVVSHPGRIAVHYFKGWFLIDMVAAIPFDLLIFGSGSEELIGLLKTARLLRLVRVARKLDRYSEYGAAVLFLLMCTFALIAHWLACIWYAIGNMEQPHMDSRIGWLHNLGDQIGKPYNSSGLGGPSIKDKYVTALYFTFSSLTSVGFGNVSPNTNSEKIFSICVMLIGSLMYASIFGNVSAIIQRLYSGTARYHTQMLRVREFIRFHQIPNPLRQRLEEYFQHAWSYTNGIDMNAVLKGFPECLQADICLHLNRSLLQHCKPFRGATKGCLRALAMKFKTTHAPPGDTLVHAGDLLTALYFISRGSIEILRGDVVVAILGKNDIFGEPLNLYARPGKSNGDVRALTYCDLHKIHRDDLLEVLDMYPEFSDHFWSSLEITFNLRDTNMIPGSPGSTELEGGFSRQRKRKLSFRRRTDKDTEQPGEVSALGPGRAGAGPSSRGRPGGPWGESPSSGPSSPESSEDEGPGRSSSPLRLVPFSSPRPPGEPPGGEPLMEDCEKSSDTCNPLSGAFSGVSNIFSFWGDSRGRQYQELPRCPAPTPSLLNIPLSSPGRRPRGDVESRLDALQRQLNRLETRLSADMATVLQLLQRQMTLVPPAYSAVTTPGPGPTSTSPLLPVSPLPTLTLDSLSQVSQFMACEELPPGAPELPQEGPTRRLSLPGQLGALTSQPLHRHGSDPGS
Series [5] deals with Mus musculus. As to the kind of experiment: Ex vivo inhibition of SCD1 in C57BL/6J mouse liver assessed as residual activity at 1 mg/kg, po treated for 6 hrs followed by incubation with [14C]stearoyl-CoA substrate for 10 mins by TLC assay relative to control. It counts as functional. The essentials: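 Male 6-week-old C57BL/6J mice dosed orally as a suspension in 0.5% methylcellulose. Liver or eyelid was taken 6 or 24 h later and homogenized in 100 mM Tris-HCl pH 7.4 with 0.25 M sucrose. S9 was obtained at 10,000 × g, 4 °C. S9 was incubated with [14C]stearoyl-CoA, NADH, MgCl2 and cytochrome b5 at room temperature, 10 min for liver and 30 min for eyelid. Lipids were saponified and run on AgNO3 TLC to quantify stearate and oleate. Result is % of vehicle control.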

Series [6] in a line: Metabolic stability in human liver S9 fraction after 1 hr. In kind it is ADME, subcellular. Particulars: read-out: Stability.
Series [7] is described as follows: Tmax in C57BL/6J mouse at 10 mg/kg, po. In kind it is ADME, organism-based. The conditions noted are these: in vivo. The procedure, abridged: (§2)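 Two male C57BL/6J mice per route, 10 mg/kg po and 1 mg/kg iv. Plasma concentration–time profiles gave Cmax, tmax, terminal half-life and AUC0-inf. Bioavailability was derived from the po and iv data.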
The subject of series [8] is Mus musculus. As to the kind of experiment: Antidiabetic activity in high fat diet fed C57BL/6J mouse assessed as reduction in plasma glucose AUC (0 to 120 mins) administered orally as diet mixture for 43 days and measured on day 22 of administration after overnight fasting by OGTT method. It counts as functional, organism-based. The procedure, abridged: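 Male? not stated. C57BL/6J mice fed high fat diet for one month, then given compound as HFD admixture (0.0040% or 0.0133%) for ~3 or 10 mg/kg/day over 43 days (10–16 weeks of age); controls on normal chow or HFD. Day 22: overnight fast, glucose load 1 g/kg; plasma glucose at 0, 0.5, 1, 2 h, AUC calculated; n=5–8, mean ± SD, Dunnett's test.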

Another series concerns the target Cytochrome P450 3A4 (Homo sapiens, UniProt P08684). Description: Inhibition of CYP3A4 (unknown origin). It counts as ADME.
Series [9] in a line: Ratio of drug uptake in high sucrose diet Sprague-Dawley rat liver to eyelid at 10 mg/kg, po treated after 6 hrs. It counts as ADME, organism-based. The conditions noted are these: in vivo. The essentials: (§3)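 Sprague-Dawley rats on a high sucrose diet, given a single oral 10 mg/kg dose. Plasma, liver and eyelid drug concentrations were measured 6 h later, n=3. Liver/eyelid ratio was taken from the tissue concentrations.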

The nature of series [10]: Metabolic stability in mouse liver S9 fraction after 1 hr. In kind it is ADME, subcellular. The conditions noted are these: read-out: Stability.
For series [11], the system named is Rattus norvegicus. As to the kind of experiment: Toxicity in Sprague-Dawley rat assessed as loss of fur at 1000 mg/kg, po once daily for 2 weeks measured from day 9 of administeration. In kind it is organism-based. Particulars: in vivo, 336 h. The essentials:
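Male Sprague Dawley rats, 6 weeks old (5 per group), were dosed orally once daily for 2 weeks at 100 or 1000 mg/kg as a suspension in 0.5% methylcellulose; controls received vehicle. Readouts: clinical observations, body weight, food consumption, ophthalmoscopy in week 2, and terminal necropsy, hematology, clinical chemistry, organ weights and histopathology. Plasma levels were measured 24 h post-dose on days 1, 5 and 10.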

A short description of series [12]: Drug uptake in high sucrose diet Sprague-Dawley rat liver at 10 mg/kg, po treated after 6 hrs. It counts as ADME, organism-based. Particulars: read-out: Drug uptake. The procedure, abridged: as §3
The subject of series [13] is Rattus norvegicus. Description: Ex vivo inhibition of SCD1 in high sucrose diet Sprague-Dawley rat liver treated orally for 6 hrs followed by incubation with [14C]stearoyl-CoA substrate for 10 mins by TLC assay. It counts as functional, organism-based. The procedure, abridged: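 Sprague-Dawley rats on a high sucrose diet, given oral 1 or 10 mg/kg. Liver, epididymal adipose and eyelid were taken 6 h later and homogenized. S9 SCD activity was measured by [14C]stearoyl-CoA conversion to oleate and quantified by AgNO3 TLC imaging. Result is % remaining activity versus control, mean ± SD, n=3.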

The next series deals with Cytochrome P450 2C19 (Homo sapiens, UniProt P33261). Description: Inhibition of CYP2C19 (unknown origin). It counts as ADME.
Cytochrome P450 2C19, sequence (P33261 whole entry): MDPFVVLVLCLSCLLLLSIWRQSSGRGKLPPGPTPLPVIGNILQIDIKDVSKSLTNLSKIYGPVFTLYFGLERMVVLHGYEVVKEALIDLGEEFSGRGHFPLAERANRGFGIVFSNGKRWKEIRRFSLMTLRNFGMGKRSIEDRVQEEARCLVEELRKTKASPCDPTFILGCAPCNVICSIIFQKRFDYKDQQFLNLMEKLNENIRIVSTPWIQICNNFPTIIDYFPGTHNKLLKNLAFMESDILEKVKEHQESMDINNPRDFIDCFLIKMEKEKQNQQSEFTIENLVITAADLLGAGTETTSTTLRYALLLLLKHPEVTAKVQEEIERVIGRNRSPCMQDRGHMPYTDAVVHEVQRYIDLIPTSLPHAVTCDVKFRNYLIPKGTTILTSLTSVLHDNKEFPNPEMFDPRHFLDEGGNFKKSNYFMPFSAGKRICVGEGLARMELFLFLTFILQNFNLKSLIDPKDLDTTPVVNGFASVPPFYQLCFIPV
The target of the next series is Cytochrome P450 2C9 (Homo sapiens, UniProt P11712). As to the kind of experiment: Inhibition of CYP2C9 (unknown origin). In kind it is ADME.
Cytochrome P450 2C9, sequence (P11712 whole entry): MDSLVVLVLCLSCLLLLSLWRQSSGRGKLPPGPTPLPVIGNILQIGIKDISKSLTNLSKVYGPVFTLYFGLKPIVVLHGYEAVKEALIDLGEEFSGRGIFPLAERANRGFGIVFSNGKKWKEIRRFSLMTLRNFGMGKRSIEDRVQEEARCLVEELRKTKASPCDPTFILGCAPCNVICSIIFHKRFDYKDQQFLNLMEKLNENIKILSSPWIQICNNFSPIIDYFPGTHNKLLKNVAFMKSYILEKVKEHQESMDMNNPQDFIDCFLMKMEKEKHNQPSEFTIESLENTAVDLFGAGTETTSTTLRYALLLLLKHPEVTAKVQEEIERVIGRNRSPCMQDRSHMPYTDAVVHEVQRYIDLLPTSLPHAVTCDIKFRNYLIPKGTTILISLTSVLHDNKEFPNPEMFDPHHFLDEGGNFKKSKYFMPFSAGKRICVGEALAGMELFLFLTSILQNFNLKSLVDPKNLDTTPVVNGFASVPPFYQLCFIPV
A short description of series [14]: AUC (0 to infinity) in Sprague-Dawley rat at 10 mg/kg, po. Details: dose 10 mg/kg, route oral, time infinity. In kind it is ADME, organism-based. Particulars: in vivo.
Series [15] is described as follows: Oral bioavailability in Sprague-Dawley rat at 10 mg/kg. It counts as ADME, organism-based. Particulars: in vivo. The procedure, abridged:
as §1

Series [16] is described as follows: Drug uptake in high sucrose diet Sprague-Dawley rat eyelid at 10 mg/kg, po treated after 6 hrs. It counts as ADME, organism-based. The conditions noted are these: read-out: Drug uptake. The procedure, abridged: as §3
Series [17] can be described thus: Apparent terminal half life in C57BL/6J mouse at 10 mg/kg, po. In kind it is ADME, organism-based. The conditions noted are these: in vivo, read-out: betat1/2(app) (converted). The essentials:
as §2

In general, AUC refers to concentration integrated over time. High values mean high exposure, low ones low exposure. For orientation: IC50 means the concentration at which inhibition is half-maximal. A lower IC50 goes with greater potency. Usually solubility stands for how much of the substance goes into solution per volume. Low values mean a poorly soluble substance, high ones a readily soluble substance. Usually Tmax stands for the time from dosing to the highest level. Usually inhibition stands for the drop in the measured response relative to a control, in per cent. As a reminder, the AUC(0-inf) is the area under the concentration-time curve extrapolated to infinity. Read a high AUC(0-inf) as high exposure. Broadly, the bioavailability is dose-corrected exposure relative to a reference, in per cent. Low values mean little systemic uptake, high ones much systemic uptake.

The structures appear in SMILES notation. Converted amounts (≈) assume the structure as drawn.

Cytochrome P450 3A4, sequence (P08684 whole entry): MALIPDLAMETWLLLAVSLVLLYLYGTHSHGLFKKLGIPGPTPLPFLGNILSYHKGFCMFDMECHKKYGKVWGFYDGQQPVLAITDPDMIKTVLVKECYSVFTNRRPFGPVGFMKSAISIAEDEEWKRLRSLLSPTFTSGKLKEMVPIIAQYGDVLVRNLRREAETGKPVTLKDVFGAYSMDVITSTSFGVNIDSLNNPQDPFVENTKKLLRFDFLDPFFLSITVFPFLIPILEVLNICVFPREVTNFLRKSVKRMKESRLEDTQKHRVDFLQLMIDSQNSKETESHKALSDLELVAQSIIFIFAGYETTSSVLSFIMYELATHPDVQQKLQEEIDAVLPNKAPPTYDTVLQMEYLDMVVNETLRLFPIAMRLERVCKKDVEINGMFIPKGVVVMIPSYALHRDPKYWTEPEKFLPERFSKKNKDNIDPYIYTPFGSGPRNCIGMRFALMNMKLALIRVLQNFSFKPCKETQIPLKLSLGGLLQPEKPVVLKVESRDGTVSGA

Consider `CCCCc1ccccc1NCc1ccc(C(=O)Nc2nc(CC(=O)O)cs2)s1`, for which the AUC in [1] is 179 µM·h. The IC50 on Cytochrome P450 2A6, at Cytochrome P450 2D6, on Cytochrome P450 3A4, against Cytochrome P450 2C19 and on Cytochrome P450 2C9 was more than 50 µM each time. Besides, the Activity result in the series on Rattus norvegicus [2] is “Dose-dependent effect”; in the series with Mus musculus [5] it was 13%; with Mus musculus [8], “Dose-dependent effect”; with Rattus norvegicus [11] it was “Toxic”. This compound displayed a solubility in series [3] of 82 µM (≈ 35.2 µg/mL). The Tmax is 30 min in [4] and 1 h in series [7]. The compound also had an inhibition at 10 µM at hERG (KCNH2) of 14.7%. For the same compound, the remaining at 1 h in series [6] worked out at 91%; in [10] it was 90%. For the same compound, the Ratio in [9] was 6.3. Also, the values for the concentration at 6 h in series [12] and in [16] were 1000 nM and 160 nM, respectively. Also, the inhibition result in the series with Rattus norvegicus [13] is “Dose-dependent effect”. Further, in series [14], the AUC(0-inf) was 16.5 µM·h. In series [15], this compound returned a bioavailability of 16%. Moreover, in series [17], the half-life was 312 min.

(Values after ChEMBL document CHEMBL4265954, “Discovery of potent liver-selective stearoyl-CoA desaturase-1 (SCD1) inhibitors, thiazole-4-acetic acid derivatives, for the treatment of diabetes, hepatic steatosis, and obesity” (Eur J Med Chem, 2018).)
